For assay [1], the target named is glyceraldehyde-3-phosphate dehydrogenase (glycosomal GAPDH per title). Nature of the assay: TInhibition of glyceraldehyde-3-phosphate dehydrogenase in Leishmania mexicana. The essentials: (§1)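 Enzyme sources: human erythrocyte GAPDH, glycosomal GAPDH from T. brucei, and glycosomal GAPDH from L. mexicana. IC50 is the inhibitor concentration at which 50% of enzyme activity remains. Poorly soluble compounds were not tested above their solubility limit, and the remaining activity at that level was recorded instead.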

The target in assay [2] is glycosomal glyceraldehyde-3-phosphate dehydrogenase (GAPDH). Nature of the assay: Inhibition of glyceraldehyde-3-phosphate dehydrogenase in Trypanosoma brucei. Put shortly: as §1

Usually IC50 stands for the concentration at which inhibition is half-maximal. Turning to `Nc1ncnc2c1ncn2C1OC(CO)C(O)C1NCc1ccccc1` (stereo unspecified) [5-(6-Amino-purin-9-yl)-4-benzylamino-2-hydroxymethyl-tetrahydro-furan-3-ol], the IC50 in assay [1] and in assay [2] was > 10 mM throughout.

`COc1cccc(C(=O)NC2C(O)C(CO)OC2n2cnc3c(N)nc(C)nc32)c1` (stereo unspecified) [N-[2-(6-Amino-2-methyl-purin-9-yl)-4-hydroxy-5-hydroxymethyl-tetrahydro-furan-3-yl]-3-methoxy-benzamide]: the IC50 in assay [1] and in assay [2] was > 10 mM in each case.

For the compound `CC(C)COC(=O)NC1C(O)C(CO)OC1n1cnc2c(N)ncnc21` (stereo unspecified) [[2-(6-Amino-purin-9-yl)-4-hydroxy-5-hydroxymethyl-tetrahydro-furan-3-yl]-carbamic acid isobutyl ester], the IC50 in assay [1] and in assay [2] was > 10 mM throughout.
